{
  "source": "ChEMBL document CHEMBL1124448",
  "about": "“Comparison of the biological effects of selected 5,8-dideazafolate analogues with their 2-desamino counterparts” (J Med Chem, 1989)",
  "key": {"Thymidylate synthase": {"biological_target": "Thymidylate synthase (Mus musculus, UniProt P07607)", "sequence (P07607 whole entry)": "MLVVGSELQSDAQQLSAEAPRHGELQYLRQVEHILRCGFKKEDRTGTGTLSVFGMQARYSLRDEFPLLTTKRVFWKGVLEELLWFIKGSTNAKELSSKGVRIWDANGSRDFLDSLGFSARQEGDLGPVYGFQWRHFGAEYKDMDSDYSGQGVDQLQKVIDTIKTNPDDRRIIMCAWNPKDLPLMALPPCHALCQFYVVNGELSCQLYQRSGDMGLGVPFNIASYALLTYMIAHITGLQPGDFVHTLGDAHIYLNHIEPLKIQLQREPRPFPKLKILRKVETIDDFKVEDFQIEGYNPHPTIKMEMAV", "test": "Inhibition of L1210 leukemia thymidylate synthase (TS) enzyme", "conditions": "read-out: I50"}, "L1210 [1]": {"test_system": "L1210", "test": "Inhibition of the growth of methotrexate resistant L1210 leukemia/R 81 cells in culture", "type": "functional, cell-based", "conditions": "Mus musculus", "summary_of_the_method": "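MTT viability assay, 48 h. Log-phase cells were plated at […] onto serial drug dilutions in RPMI 1640 with 10% fetal bovine serum, in 8% CO2, humidified. MTT (5 mg/mL stock) was added for 3 h and the formazan dissolved in 0.04 N HCl/2-propanol. A570 was read within 1 h. Each plate carried no-drug control and no-cell blank rows. IC50 determined.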"}, "L1210 [2]": {"test_system": "L1210", "test": "Inhibition of the growth of methotrexate sensitive L1210 leukemia/S cells in culture", "type": "functional, cell-based", "conditions": "Mus musculus", "summary_of_the_method": "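MTT viability assay, 48 h. MTT (5 mg/mL stock) was added for 3 h and the formazan dissolved in 0.04 N HCl/2-propanol. A570 was read within 1 h. Each plate carried no-drug control and no-cell blank rows. IC50 determined.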"}},
  "data": [
    {"smiles": "O=C(O)CCC(NC(=O)c1ccc(OCc2ccc3ncnc(O)c3c2)cc1)C(=O)O", "note": "(stereo not given)", "values": [
      {"measurement": "IC50", "setting": "Thymidylate synthase", "result": 49, "unit": "µM"},
      {"measurement": "IC50", "setting": "L1210 [1]", "result": "> 200", "unit": "µM"},
      {"measurement": "IC50", "setting": "L1210 [2]", "result": 0.28, "unit": "µM"}
    ]},
    {"smiles": "Nc1nc(=O)c2cc(NCc3ccc(C(=O)NC(CCC(=O)O)C(=O)O)cc3)ccc2[nH]1", "note": "(stereo not given)", "values": [
      {"measurement": "IC50", "setting": "L1210 [1]", "result": "> 200", "unit": "µM"},
      {"measurement": "IC50", "setting": "L1210 [2]", "result": 3.2, "unit": "µM"}
    ]},
    {"smiles": "C#CCN(Cc1ccc2ncnc(O)c2c1)c1ccc(C(=O)NC(CCC(=O)O)C(=O)O)cc1", "note": "(stereo not given)", "values": [
      {"measurement": "IC50", "setting": "L1210 [1]", "result": 75, "unit": "µM"},
      {"measurement": "IC50", "setting": "L1210 [2]", "result": 0.27, "unit": "µM"}
    ]},
    {"smiles": "Nc1nc(=O)c2cc(CSc3ccc(C(=O)NC(CCC(=O)O)C(=O)O)cc3)ccc2[nH]1", "note": "(stereo not given)", "values": [
      {"measurement": "IC50", "setting": "L1210 [1]", "result": "> 200", "unit": "µM"},
      {"measurement": "IC50", "setting": "L1210 [2]", "result": 7.6, "unit": "µM"}
    ]},
    {"smiles": "C#CCN(Cc1ccc2[nH]c(N)nc(=O)c2c1)c1ccc(C(=O)NC(CCC(=O)O)C(=O)O)cc1", "note": "(stereo not given)", "values": [
      {"measurement": "IC50", "setting": "L1210 [1]", "result": 116, "unit": "µM"}
    ]},
    {"smiles": "CN(Cc1cnc2nc(N)nc(N)c2n1)c1ccc(C(=O)N[C@@H](CCC(=O)O)C(=O)O)cc1", "note": "[METHOTREXATE]", "values": [
      {"measurement": "IC50", "setting": "L1210 [1]", "result": 186, "unit": "µM"},
      {"measurement": "IC50", "setting": "L1210 [2]", "result": 0.0044, "unit": "µM"}
    ]},
    {"smiles": "Nc1nc(O)c2cc(COc3ccc(C(=O)NC(CCC(=O)O)C(=O)O)cc3)ccc2n1", "note": "(stereo not given)", "values": [
      {"measurement": "IC50", "setting": "L1210 [1]", "result": 39, "unit": "µM"},
      {"measurement": "IC50", "setting": "L1210 [2]", "result": 1.2, "unit": "µM"}
    ]},
    {"smiles": "O=C(O)CCC(NC(=O)c1ccc(CNc2ccc3ncnc(O)c3c2)cc1)C(=O)O", "note": "(stereo not given)", "values": [
      {"measurement": "IC50", "setting": "Thymidylate synthase", "result": 25, "unit": "µM"},
      {"measurement": "IC50", "setting": "L1210 [1]", "result": "> 200", "unit": "µM"},
      {"measurement": "IC50", "setting": "L1210 [2]", "result": 0.53, "unit": "µM"}
    ]},
    {"smiles": "O=C(O)CCC(NC(=O)c1ccc(SCc2ccc3ncnc(O)c3c2)cc1)C(=O)O", "note": "(stereo not given)", "values": [
      {"measurement": "IC50", "setting": "Thymidylate synthase", "result": 13.8, "unit": "µM"},
      {"measurement": "IC50", "setting": "L1210 [1]", "result": "> 200", "unit": "µM"},
      {"measurement": "IC50", "setting": "L1210 [2]", "result": 1.3, "unit": "µM"}
    ]}
  ]
}
